Data set [1] relates to L6. Put plainly: Cytotoxicity against rat L6 cells after 72 hrs by Alamar Blue assay. As to conditions: L6, 72 h. In kind it is cell-based. Put shortly: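 Counter-screen for cytotoxicity in uninfected L6 rat skeletal muscle myoblasts, with IC50 recorded in µM.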
Background: The colour change of resazurin is a common sign of viable cells or microbes.

Data set [2] concerns Trypanosoma cruzi. Put plainly: Antitrypanosomal activity against Trypanosoma cruzi Tulahuen TcVI extracellular trypomastigotes forms transfected with beta-galactosidase gene infected in rat L6 cells assessed as inhibition of parasite growth after 4 days. In kind it is functional, organism-based. As to conditions: L6, 96 h. Put shortly:
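L6 rat skeletal myoblasts were infected with extracellular trypomastigotes of β-galactosidase-transfected T. cruzi Tulahuen TcVI. After 48 h to establish infection, compound was added and incubation continued 4 days, exposing trypomastigote and intracellular amastigote forms.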

Data set [3] is described as follows: Selectivity index, ratio of IC50 for rat L6 cells to IC50 for Trypanosoma cruzi Tulahuen TcVI extracellular trypomastigotes forms. In kind it is toxicity, cell-based. As to conditions: read-out: Ratio IC50. Put shortly: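 Ratio of the L6 myoblast cytotoxicity IC50 to the IC50 against β-galactosidase-expressing T. cruzi Tulahuen TcVI.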
Data set [4] deals with CYP3A4/5 (Homo sapiens, UniProt P08684+P20815). Put plainly: Inhibition of CYP3A4/5 in human liver microsomes assessed as reduction in testosterone-beta-hydroxylation. In kind it is ADME, Microsome. As to conditions: probe testosterone. Put shortly: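 CYP3A4 inhibition measured as inhibition of testosterone β-hydroxylation, reported as IC50 (µM).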
A short description of data set [5]: Kinetic solubility of the compound at pH 6.5 phosphate buffer by nephelometric analysis. As to conditions: read-out: Kinetic_solubility. In kind it is physicochemical. Put shortly:
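Kinetic solubility in phosphate buffer at pH 6.5, determined by nephelometry and reported in µg/mL.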

The test system of data set [6] is Trypanosoma cruzi. Put plainly: Antitrypanosomal activity against Trypanosoma cruzi Tulahuen TcVI infected in Swiss mouse model of Chagas disease assessed as increase in host survival at 20 mg/kg once daily for 5 consecutive days through oral gavage starting on day 8 post infection measured 14 days post infection. Also noted: dose 20 mg/kg. In kind it is functional, organism-based. Put shortly:
(§1)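 Female Swiss mice (n = 5 per group) were infected with 25,000 blood-form T. cruzi Tulahuen TcVI trypomastigotes and dosed orally by gavage once daily for 5 days from day 8 pi.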

The test system of data set [7] is Trypanosoma cruzi. Put plainly: Antitrypanosomal activity against Trypanosoma cruzi Tulahuen TcVI infected in Swiss mouse model of Chagas disease assessed as increase in host survival at 100 mg/kg once daily for 5 consecutive days through oral gavage starting on day 8 post infection measured 14 days post infection. In kind it is functional, organism-based. The arrangement: dose 100 mg/kg. Put shortly:
as §1

Data set [8] relates to Trypanosoma cruzi. Put plainly: Antitrypanosomal activity against Trypanosoma cruzi Tulahuen TcVI infected in Swiss mouse model of Chagas disease assessed as increase in host survival at 50 mg/kg once daily for 5 consecutive days through oral gavage starting on day 8 post infection measured 14 days post infection. Also noted: dose 50 mg/kg. In kind it is functional, organism-based. Put shortly: as §1

Data set [9] concerns Mus musculus. Put plainly: AUC (0 to 7.5 hrs) in Swiss mouse at 50 mg/kg, po. Also noted: time < 7.5 hr, dose 50 mg/kg, route oral. In kind it is ADME, organism-based, Plasma. As to conditions: in vivo. Put shortly: (§2)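 Non-infected male Swiss outbred mice received single oral gavage doses of 20, 50 and 100 mg/kg. […] Full-scan LC-MS was run on selected plasma samples to identify metabolites.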

Data set [10] is described as follows: Apparent half life in Swiss mouse at 20 to 100 mg/kg, po. In kind it is ADME, organism-based. Also noted: dose 20-100 mg/kg, route oral. As to conditions: in vivo, read-out: t1/2(app) (converted). Put shortly:
as §2

Data set [11] is described as follows: Tmax in Swiss mouse at 20 to 100 mg/kg, po. As to conditions: in vivo. The arrangement: dose 20-100 mg/kg, route oral. In kind it is ADME, organism-based. Put shortly: as §2
In data set [12] the test system is Mus musculus. Put plainly: AUC (0 to 7.5 hrs) in Swiss mouse at 100 mg/kg, po. In kind it is ADME, organism-based, Plasma. The arrangement: time < 7.5 hr, dose 100 mg/kg, route oral. As to conditions: in vivo. Put shortly:
as §2

For data set [13], the system named is Mus musculus. Put plainly: Toxicity in Swiss mouse at 20 to 100 mg/kg, po. In kind it is organism-based. As to conditions: in vivo. The arrangement: dose 20-100 mg/kg, route oral. Put shortly: as §2
The subject of data set [14] is Mus musculus. Put plainly: AUC (0 to 7.5 hrs) in Swiss mouse at 20 mg/kg, po. In kind it is ADME, organism-based, Plasma. Also noted: time < 7.5 hr, dose 20 mg/kg, route oral. As to conditions: in vivo. Put shortly: as §2
Data set [15] deals with Trypanosoma cruzi. Put plainly: Antitrypanosomal activity against Trypanosoma cruzi Tulahuen TcVI infected in Swiss mouse model of Chagas disease assessed as decrease in blood parasitemia level at 100 mg/kg once daily for 5 consecutive days through oral gavage starting on day 8 post infection measured 14 days post infection. In kind it is functional. Put shortly:
(§3)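 Female Swiss mice (n = 5 per group) were infected with 25,000 blood-form T. cruzi Tulahuen TcVI trypomastigotes. From day 8 post-infection, they received once-daily oral gavage for 5 consecutive days. Blood trypomastigotes/mL were counted on days 8, 9, 12 and 14 pi, and efficacy was taken as decreased parasitemia versus vehicle-treated mice on day 14.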

Data set [16] has as its system Trypanosoma cruzi. Put plainly: Antitrypanosomal activity against Trypanosoma cruzi Tulahuen TcVI infected in Swiss mouse model of Chagas disease assessed as decrease in blood parasitemia level at 50 mg/kg once daily for 5 consecutive days through oral gavage starting on day 8 post infection measured 14 days post infection. In kind it is functional. Put shortly:
as §3

Data set [17] relates to Trypanosoma cruzi. Put plainly: Antitrypanosomal activity against Trypanosoma cruzi Tulahuen TcVI infected in Swiss mouse model of Chagas disease assessed as decrease in blood parasitemia level at 20 mg/kg once daily for 5 consecutive days through oral gavage starting on day 8 post infection measured 14 days post infection. In kind it is functional. Put shortly: as §3

Each structure is given as a SMILES string. Converted amounts (≈) assume the structure as drawn. The source made the active and inactive calls. The calls are words filed in the database; no cut-off is given here.

By IC50 is commonly meant the concentration that inhibits the measured activity by half. In general, AUC refers to the area under the concentration-time curve, a measure of exposure. Usually Tmax stands for the time at which the peak concentration occurs.

For the compound `Cc1csc(C(=O)N2CCN(C(c3cccnc3)c3ccc(Cl)cc3F)CC2)n1` (stereo unspecified), the IC50 is 93000 nM in data set [1], 36 nM in data set [2] and 2800 nM in data set [4]. Also, in [3], the selectivity ratio was above 100. In [5], the solubility kinetic turned out to be 50 µg/mL (≈ 116 µM).

`CC(C)(C)NC(=O)N1CCN(C(c2cncnc2)c2ccc(Cl)cc2F)CC1` (stereo unspecified): the IC50 in data set [1] is above 100000 nM; in data set [2], 54 nM; in data set [4] it was 6900 nM. In addition, the selectivity ratio in data set [3] was above 100. The solubility kinetic in [5] worked out at 50 µg/mL (≈ 123 µM).

As for `CS(=O)(=O)N1CCN(C(c2cccnc2)c2ccc(Cl)cc2F)CC1` (stereo unspecified) [listing 1 of 2 here], the result in [6], in data set [7] and in [8] was Active.

On to `O=S(=O)(c1ccccc1)N1CCN(C(c2cccnc2)c2ccc(Cl)cc2F)CC1` (stereo unspecified), for which the IC50 in data set [1] stood at 42000 nM; in data set [2], 8 nM; in data set [4], 600 nM. For the same compound, the selectivity ratio in data set [3] is above 100. Further, the solubility kinetic in [5] was below 1.6 µg/mL.

With `CC(C)S(=O)(=O)N1CCN(C(c2ccc(Cl)cc2)c2cccnc2)CC1` (stereo unspecified), the IC50 in data set [1] is above 100000 nM; in data set [2], 28 nM; in [4], 810 nM. In data set [3], the selectivity ratio is above 100. In addition, the solubility kinetic in data set [5] is 12.5 µg/mL (≈ 31.7 µM).

Consider `CS(=O)(=O)N1CCN(C(c2cccnc2)c2ccc(Cl)cc2F)CC1.O=C(O)CC(O)(CC(=O)O)C(=O)O` (stereo unspecified), for which the AUC came out at 60.2 µM·h in [9], 43.7 µM·h in data set [12] and 7.2 µM·h in data set [14]. Also, in data set [10], the half-life was 126 min. Moreover, the Tmax in data set [11] was 15 min. Besides, the Activity result in data set [13] is listed as “Non-toxic”.

Take `CC[C@@H]([C@H](C)O)n1ncn(-c2ccc(N3CCN(c4ccc(OC[C@@H]5CO[C@@](Cn6cncn6)(c6ccc(F)cc6F)C5)cc4)CC3)cc2)c1=O` [POSACONAZOLE]: the result in [15], in data set [7], in data set [8] and in data set [16] was Active. Moreover, the values for the IC50 in [1] and in [2] were above 100000 nM and 0.7 nM, respectively.

As to `CC(=O)N1CCN(C(c2ccc(Cl)cc2)c2cccnc2)CC1` (stereo unspecified) [listing 1 of 2 here], the IC50 in [1] was above 100000 nM; in [2], 240 nM; in [4], 7400 nM. Also, the selectivity ratio in data set [3] was above 100. Also, the solubility kinetic in data set [5] is above 100 µg/mL.

Consider `CC(=O)N1CCN(C(c2ccc(Cl)cc2)c2cccnc2)CC1` (stereo unspecified) [listing 2 of 2 here], for which the result in data set [15], in [17] and in [16] was inactive. For the same compound, the result in [6], in data set [7] and in data set [8] was Active.

With `CC(C)(C)C(=O)N1CCN(C(c2cncnc2)c2ccc(Cl)cc2F)CC1` (stereo unspecified), the values for the IC50 in data set [1], in [2] and in [4] were above 100000 nM, 81 nM and 7000 nM, respectively. Moreover, the selectivity ratio in [3] was above 100. For the same compound, the solubility kinetic in data set [5] was 25 µg/mL (≈ 64 µM).

On to `O=C(C1CC1)N1CCN(C(c2cccnc2)c2ccc(Cl)cc2F)CC1` (stereo unspecified), for which the IC50 was above 100000 nM in [1], 26 nM in data set [2] and 1800 nM in data set [4]. Also, the selectivity ratio in data set [3] is above 100. For the same compound, the solubility kinetic in [5] turned out to be 50 µg/mL (≈ 134 µM).

For the compound `CC(C)(C)OC(=O)N1CCN(C(c2cncnc2)c2ccc(Cl)cc2F)CC1` (stereo unspecified), the results for the IC50 in data set [2] and in data set [4] were 24 nM and 2900 nM, respectively. The selectivity ratio in data set [3] was above 100. The solubility kinetic in data set [5] is 12.5 µg/mL (≈ 30.7 µM).

As for `COc1ccccc1N1CCN(C(c2ccc(C(F)(F)F)cc2)c2cnccn2)CC1` (stereo unspecified), the IC50 in data set [2] came out at 240 nM; in data set [4], 25000 nM. The selectivity ratio in data set [3] is above 100. For the same compound, in [5], the solubility kinetic came out at 3.1 µg/mL (≈ 7.24 µM).

Take `CS(=O)(=O)N1CCN(C(c2cccnc2)c2ccc(Cl)cc2F)CC1` (stereo unspecified) [listing 2 of 2 here]: the figures for the Activity in data set [15], in data set [17] and in [16] were 96%, 73% and 95%, respectively. In addition, the results for the IC50 in data set [1], in data set [2] and in data set [4] were above 100000 nM, 35 nM and 1300 nM, respectively. Also, in data set [3], the selectivity ratio was above 100. Moreover, the solubility kinetic in [5] is 12.5 µg/mL (≈ 32.6 µM).

Take `CS(=O)(=O)N1CCN(C(c2ccc(Cl)cc2)c2cccnc2)CC1` (stereo unspecified): the figures for the IC50 in data set [1], in [2] and in data set [4] were above 100000 nM, 110 nM and 3600 nM, respectively. In addition, the selectivity ratio in [3] was above 100. Further, the solubility kinetic in data set [5] stood at 12.5 µg/mL (≈ 34.2 µM).

Turning to `CC(=O)N1CCN(C(c2ccc(Cl)cc2)c2cccnc2)CC1.O=C(O)CC(O)(CC(=O)O)C(=O)O` (stereo unspecified), the AUC in data set [9] was 6.2 µM·h; in data set [12], 9.4 µM·h; in [14], 2.3 µM·h. Moreover, in data set [10], the half-life is 102 min. Moreover, in [11], the Tmax is 15 min. In data set [13], the Activity entry is “Non-toxic”.

`O=S(=O)(c1ccccc1)N1CCN(C(c2ccc(Cl)cc2)c2cccnc2)CC1` (stereo unspecified): the IC50 was 9 nM in data set [2] and 1900 nM in data set [4]. Moreover, in data set [3], the selectivity ratio was above 100. In [5], the solubility kinetic was below 1.6 µg/mL.

As to `CC(C)(C)C(=O)N1CCN(C(c2ccc(C(F)(F)F)cc2)c2cccnc2)CC1` (stereo unspecified), the IC50 in data set [2] was 30 nM; in data set [4] it was 2300 nM. Besides, the selectivity ratio in [3] is above 100. Also, in [5], the solubility kinetic was determined as 12.5 µg/mL (≈ 30.8 µM).

`CS(=O)(=O)N1CCN(C(c2cncnc2)c2ccc(C(F)(F)F)cc2F)CC1` (stereo unspecified): the figures for the IC50 in data set [1], in [2] and in data set [4] were above 100000 nM, 25 nM and 5600 nM, respectively. Also, the selectivity ratio in [3] was above 100. Also, in [5], the solubility kinetic is 25 µg/mL (≈ 59.7 µM).

Source of the values: ChEMBL document CHEMBL2331102 (Bioorg Med Chem, 2013).
